According to ChEMBL document CHEMBL2424622, “Development of amino-pyrimidine inhibitors of c-Jun N-terminal kinase (JNK): kinase profiling guided optimization of a 1,2,3-benzotriazole lead” (Bioorg Med Chem Lett, 2013):

Columns and labels:
[1] = target: Death-associated protein kinase 1 (Homo sapiens, UniProt P53355); assay: Competitive binding affinity to DAPK1 (unknown origin) at 10 uM in presence of ATP relative to control
[2] = target: Serine/threonine-protein kinase MARK1 (Homo sapiens) (UniProt Q9P0L2); assay: Competitive binding affinity to MARK1 (unknown origin) at 10 uM in presence of ATP relative to control
How it was run: (§1)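 In vitro ATP-site competition binding assay, part of profiling against a diverse panel of 128 kinases. Each compound was tested at a single concentration of 10 µM. Kinome selectivity was summarized as S15 selectivity scores.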

[3] = target: T1, MAP kinase-activated protein kinase 5 (Homo sapiens) (UniProt Q8IW41); assay: Competitive binding affinity to MAPKAPK5 (unknown origin) at 10 uM in presence of ATP relative to control
T1 sequence (whole entry): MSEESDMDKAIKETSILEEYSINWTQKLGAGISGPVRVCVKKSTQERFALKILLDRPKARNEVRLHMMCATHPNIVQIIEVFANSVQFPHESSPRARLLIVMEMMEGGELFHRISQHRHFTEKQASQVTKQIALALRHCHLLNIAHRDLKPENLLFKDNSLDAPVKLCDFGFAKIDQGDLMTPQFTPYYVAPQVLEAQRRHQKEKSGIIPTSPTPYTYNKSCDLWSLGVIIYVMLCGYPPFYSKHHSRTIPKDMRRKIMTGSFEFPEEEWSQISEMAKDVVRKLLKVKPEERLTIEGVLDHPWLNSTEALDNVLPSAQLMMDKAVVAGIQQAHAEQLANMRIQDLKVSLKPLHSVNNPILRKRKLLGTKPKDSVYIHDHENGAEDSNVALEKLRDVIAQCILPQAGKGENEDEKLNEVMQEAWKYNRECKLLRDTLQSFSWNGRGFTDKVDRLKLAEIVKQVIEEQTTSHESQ

[4] = tested on: Mast/stem cell growth factor receptor Kit (Homo sapiens), P10721 [V559D,T670I]; assay: Competitive binding affinity to KIT V559D/T670I double mutant (unknown origin) at 10 uM in presence of ATP relative to control
[5] = target: T2, Ephrin type-B receptor 3 (Homo sapiens) (UniProt P54753); assay: Competitive binding affinity to EPHB3 (unknown origin) at 10 uM in presence of ATP relative to control; how it was run: as §1
T2 sequence (whole entry): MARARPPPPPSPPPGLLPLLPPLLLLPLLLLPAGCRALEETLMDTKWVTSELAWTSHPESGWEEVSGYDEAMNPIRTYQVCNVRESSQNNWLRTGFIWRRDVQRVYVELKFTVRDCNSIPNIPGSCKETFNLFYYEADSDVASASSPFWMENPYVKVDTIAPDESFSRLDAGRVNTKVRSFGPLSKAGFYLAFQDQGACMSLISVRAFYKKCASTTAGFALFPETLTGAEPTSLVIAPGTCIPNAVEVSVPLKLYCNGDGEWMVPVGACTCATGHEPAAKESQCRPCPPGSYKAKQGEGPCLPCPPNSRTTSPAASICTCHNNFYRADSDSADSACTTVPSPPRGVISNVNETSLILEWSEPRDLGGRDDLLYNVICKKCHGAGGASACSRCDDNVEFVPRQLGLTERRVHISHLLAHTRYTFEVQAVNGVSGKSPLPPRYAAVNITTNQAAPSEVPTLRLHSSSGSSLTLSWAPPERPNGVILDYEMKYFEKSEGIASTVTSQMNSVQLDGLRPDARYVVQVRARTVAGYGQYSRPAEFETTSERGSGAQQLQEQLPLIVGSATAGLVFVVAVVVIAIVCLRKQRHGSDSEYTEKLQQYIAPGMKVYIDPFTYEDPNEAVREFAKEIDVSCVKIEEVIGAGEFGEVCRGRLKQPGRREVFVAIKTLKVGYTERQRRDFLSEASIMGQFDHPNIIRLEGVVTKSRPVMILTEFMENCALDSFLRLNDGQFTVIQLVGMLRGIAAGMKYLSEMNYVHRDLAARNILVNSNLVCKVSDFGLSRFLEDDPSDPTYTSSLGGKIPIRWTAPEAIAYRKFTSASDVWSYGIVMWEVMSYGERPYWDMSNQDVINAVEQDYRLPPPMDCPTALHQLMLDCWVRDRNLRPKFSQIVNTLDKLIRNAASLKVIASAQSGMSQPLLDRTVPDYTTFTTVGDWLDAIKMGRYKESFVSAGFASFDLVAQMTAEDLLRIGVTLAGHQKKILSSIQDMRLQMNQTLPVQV

[6] = target: T3, Tyrosine-protein kinase ZAP-70 (Homo sapiens) (UniProt P43403); assay: Competitive binding affinity to ZAP70 (unknown origin) at 10 uM in presence of ATP relative to control
T3 sequence (whole entry): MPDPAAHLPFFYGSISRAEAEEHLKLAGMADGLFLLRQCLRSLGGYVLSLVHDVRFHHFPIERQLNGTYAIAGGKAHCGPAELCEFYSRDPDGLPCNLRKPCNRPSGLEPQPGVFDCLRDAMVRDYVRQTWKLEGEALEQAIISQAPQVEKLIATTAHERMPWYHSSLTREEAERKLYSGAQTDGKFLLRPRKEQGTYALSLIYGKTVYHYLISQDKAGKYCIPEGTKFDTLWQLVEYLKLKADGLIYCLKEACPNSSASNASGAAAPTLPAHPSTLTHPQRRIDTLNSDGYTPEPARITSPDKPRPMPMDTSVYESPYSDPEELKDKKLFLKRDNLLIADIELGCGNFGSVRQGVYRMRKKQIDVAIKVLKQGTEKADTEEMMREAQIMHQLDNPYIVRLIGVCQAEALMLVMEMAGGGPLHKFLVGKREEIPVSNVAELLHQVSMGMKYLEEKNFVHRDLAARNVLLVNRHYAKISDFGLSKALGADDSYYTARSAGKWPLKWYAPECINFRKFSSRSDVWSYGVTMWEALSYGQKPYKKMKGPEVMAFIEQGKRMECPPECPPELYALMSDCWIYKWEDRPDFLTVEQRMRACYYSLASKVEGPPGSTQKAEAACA

[7] = target: Serine/threonine-protein kinase 32B (Homo sapiens) (UniProt Q9NY57); assay: Competitive binding affinity to YANK2 (unknown origin) at 10 uM in presence of ATP relative to control
Homo sapiens = organism: Homo sapiens; assay: Competitive binding affinity to EGFR E746 to A750 deletion mutant (unknown origin) at 10 uM in presence of ATP relative to control
How it was run: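 Screened at 10 µM in an in vitro ATP-site competition binding assay across a diverse panel of 128 kinases, with this kinase as one panel member. Readout is binding relative to control.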

[8] = tested on: Tyrosine-protein kinase ABL1 (Homo sapiens), P00519 [H396P]; assay: Competitive binding affinity to ABL1 H396P mutant (unknown origin) at 10 uM in presence of ATP relative to control
[9] = target: Ribosomal protein S6 kinase alpha-1 (Homo sapiens, UniProt Q15418); assay: Competitive binding affinity to RPS6KA1 kinase domain 2 (unknown origin) at 10 uM in presence of ATP relative to control
Chain of Ribosomal protein S6 kinase alpha-1 (Q15418 whole entry, the tested form may be a part): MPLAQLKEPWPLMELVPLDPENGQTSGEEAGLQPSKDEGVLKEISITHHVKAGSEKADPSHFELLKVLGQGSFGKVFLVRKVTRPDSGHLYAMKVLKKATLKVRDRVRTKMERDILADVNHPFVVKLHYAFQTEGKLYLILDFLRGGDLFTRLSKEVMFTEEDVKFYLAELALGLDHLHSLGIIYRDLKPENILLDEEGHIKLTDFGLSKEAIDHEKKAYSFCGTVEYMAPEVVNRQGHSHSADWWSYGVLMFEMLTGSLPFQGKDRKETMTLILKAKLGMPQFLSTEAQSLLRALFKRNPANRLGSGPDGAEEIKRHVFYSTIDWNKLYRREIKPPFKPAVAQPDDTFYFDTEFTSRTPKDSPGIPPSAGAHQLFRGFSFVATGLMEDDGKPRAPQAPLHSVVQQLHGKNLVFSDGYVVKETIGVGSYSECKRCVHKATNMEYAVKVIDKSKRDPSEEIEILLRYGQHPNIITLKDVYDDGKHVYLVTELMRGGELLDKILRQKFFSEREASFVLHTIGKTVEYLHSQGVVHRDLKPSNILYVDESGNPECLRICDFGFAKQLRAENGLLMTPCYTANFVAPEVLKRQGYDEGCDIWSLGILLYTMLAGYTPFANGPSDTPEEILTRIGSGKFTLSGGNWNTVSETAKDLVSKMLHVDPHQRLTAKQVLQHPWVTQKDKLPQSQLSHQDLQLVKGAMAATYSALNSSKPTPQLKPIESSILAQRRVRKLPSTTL

Chain of Serine/threonine-protein kinase 32B (Homo sapiens) (Q9NY57 whole entry): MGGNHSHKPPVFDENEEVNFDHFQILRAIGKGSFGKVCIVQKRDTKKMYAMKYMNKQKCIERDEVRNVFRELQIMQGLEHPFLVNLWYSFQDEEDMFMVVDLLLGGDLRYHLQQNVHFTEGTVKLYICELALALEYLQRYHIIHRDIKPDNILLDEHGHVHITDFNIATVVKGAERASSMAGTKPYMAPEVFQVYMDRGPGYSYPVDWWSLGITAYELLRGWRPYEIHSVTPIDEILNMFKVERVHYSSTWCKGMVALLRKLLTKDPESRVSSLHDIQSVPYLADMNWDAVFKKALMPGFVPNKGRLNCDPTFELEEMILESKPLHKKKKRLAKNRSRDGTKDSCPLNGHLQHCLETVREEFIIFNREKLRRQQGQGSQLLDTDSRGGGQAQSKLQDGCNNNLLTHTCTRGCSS
Chain of Serine/threonine-protein kinase MARK1 (Homo sapiens) (Q9P0L2 whole entry, looked up): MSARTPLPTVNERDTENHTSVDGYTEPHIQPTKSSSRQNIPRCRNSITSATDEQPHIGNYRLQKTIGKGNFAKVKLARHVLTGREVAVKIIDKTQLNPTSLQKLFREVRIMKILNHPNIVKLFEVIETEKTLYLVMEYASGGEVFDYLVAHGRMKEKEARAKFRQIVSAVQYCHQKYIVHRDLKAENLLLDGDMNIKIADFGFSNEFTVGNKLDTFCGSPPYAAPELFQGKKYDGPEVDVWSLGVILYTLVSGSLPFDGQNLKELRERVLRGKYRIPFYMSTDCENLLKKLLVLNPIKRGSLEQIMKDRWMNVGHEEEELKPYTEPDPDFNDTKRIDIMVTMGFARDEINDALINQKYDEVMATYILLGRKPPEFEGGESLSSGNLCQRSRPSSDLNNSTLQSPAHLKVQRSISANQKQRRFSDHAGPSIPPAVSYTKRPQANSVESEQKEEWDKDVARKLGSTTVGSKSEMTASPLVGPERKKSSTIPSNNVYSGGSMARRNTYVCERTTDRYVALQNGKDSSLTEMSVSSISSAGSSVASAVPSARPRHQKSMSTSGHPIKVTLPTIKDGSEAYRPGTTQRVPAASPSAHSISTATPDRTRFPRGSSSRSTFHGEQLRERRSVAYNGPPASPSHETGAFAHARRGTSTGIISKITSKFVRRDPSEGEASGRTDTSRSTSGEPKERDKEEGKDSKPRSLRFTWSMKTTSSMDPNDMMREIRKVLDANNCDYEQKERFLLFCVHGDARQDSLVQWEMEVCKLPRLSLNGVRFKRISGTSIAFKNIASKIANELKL
Chain of Death-associated protein kinase 1 (P53355 whole entry, looked up): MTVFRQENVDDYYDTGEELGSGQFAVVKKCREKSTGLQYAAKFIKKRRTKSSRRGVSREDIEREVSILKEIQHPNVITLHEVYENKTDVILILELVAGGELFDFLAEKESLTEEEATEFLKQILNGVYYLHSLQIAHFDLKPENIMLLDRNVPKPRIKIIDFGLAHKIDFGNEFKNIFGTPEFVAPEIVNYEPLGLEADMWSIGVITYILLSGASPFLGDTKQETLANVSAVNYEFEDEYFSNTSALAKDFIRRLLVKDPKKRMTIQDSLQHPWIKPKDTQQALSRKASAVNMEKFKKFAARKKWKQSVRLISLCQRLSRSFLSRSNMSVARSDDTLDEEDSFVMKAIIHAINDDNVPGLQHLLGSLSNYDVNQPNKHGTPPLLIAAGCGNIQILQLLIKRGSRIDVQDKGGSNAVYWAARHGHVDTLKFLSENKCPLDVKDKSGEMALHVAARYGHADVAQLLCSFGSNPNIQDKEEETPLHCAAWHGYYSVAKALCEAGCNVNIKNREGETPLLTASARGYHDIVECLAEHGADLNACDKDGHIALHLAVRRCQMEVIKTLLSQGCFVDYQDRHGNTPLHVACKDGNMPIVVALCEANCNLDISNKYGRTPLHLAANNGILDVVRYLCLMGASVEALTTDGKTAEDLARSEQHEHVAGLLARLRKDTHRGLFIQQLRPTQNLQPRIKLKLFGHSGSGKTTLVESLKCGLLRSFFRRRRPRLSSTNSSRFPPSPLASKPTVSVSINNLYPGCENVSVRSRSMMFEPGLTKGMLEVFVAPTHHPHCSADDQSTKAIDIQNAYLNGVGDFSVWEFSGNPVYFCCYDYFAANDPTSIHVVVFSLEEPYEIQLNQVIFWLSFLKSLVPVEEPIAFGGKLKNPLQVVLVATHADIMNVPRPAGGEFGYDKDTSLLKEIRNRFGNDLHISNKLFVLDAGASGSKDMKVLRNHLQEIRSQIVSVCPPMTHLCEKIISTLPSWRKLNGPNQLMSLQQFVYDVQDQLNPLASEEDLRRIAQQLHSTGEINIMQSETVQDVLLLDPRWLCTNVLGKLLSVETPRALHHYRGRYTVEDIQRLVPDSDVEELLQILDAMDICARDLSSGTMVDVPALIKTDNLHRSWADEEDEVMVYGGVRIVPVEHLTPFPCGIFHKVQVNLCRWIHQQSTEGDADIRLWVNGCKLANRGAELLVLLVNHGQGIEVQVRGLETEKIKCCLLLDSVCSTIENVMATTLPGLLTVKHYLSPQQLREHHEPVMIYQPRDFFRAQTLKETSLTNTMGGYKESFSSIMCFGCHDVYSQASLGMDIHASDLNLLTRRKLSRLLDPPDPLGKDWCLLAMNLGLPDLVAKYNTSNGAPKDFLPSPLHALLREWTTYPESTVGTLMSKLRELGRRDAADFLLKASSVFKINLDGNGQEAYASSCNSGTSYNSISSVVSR
Chain of Mast/stem cell growth factor receptor Kit (Homo sapiens), P10721 [V559D,T670I] (P10721 whole entry V559D/T670I): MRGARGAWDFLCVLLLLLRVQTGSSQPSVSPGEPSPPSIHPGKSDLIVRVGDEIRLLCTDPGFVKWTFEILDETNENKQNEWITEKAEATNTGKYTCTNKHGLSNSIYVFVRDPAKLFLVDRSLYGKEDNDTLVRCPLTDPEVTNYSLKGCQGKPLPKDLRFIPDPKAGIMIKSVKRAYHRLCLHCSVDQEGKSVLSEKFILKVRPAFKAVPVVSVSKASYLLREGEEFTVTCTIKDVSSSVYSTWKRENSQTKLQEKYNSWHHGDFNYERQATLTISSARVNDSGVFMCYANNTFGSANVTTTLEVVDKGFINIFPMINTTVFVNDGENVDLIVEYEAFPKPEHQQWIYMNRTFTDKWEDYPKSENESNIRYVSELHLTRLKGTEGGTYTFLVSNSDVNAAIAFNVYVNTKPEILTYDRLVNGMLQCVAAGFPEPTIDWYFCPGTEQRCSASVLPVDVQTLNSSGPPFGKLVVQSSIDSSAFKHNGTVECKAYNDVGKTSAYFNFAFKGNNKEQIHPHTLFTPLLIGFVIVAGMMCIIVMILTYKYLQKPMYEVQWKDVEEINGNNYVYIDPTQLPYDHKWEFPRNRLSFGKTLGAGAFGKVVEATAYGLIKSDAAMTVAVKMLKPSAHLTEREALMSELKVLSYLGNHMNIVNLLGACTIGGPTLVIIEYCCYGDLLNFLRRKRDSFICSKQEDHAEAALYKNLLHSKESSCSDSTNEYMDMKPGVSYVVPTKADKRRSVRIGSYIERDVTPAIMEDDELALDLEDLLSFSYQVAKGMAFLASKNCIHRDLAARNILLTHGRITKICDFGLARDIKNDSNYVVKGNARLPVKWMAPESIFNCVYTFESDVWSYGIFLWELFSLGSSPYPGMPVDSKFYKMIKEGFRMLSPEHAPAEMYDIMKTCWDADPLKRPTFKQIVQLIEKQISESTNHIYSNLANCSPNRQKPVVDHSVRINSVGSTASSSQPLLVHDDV

Compound | inhibition [1] [%] | inhibition [2] [%] | inhibition [3] [%] | inhibition [4] [%] | inhibition [5] [%] | inhibition [6] [%] | inhibition [7] [%] | inhibition (Homo sapiens) [%] | inhibition [8] [%] | inhibition [9] [%]
CS(=O)(=O)CCCOc1cccc2c1ccn2-c1ccnc(N[C@H]2CC[C@H](C(=O)N3CCC(O)CC3)CC2)n1 | > 85 |  |  |  |  |  |  |  |  | 
O[C@H]1CC[C@H](Nc2nccc(-n3ccc4ccccc43)n2)CC1 | < 50 | < 50 | < 50 | < 50 | < 50 | < 50 | < 50 | < 50 | < 50 | 95
O[C@H]1CC[C@H](Nc2nccc(-n3nnc4ccccc43)n2)CC1 | 98 | < 50 | < 50 | 74 | < 50 | < 50 | < 50 | < 50 | < 50 | 100
O[C@H]1CC[C@H](Nc2nccc(-n3ncc4ccccc43)n2)CC1 | < 50 | < 50 | < 50 | 80 | < 50 | < 50 | < 50 | 99 | < 50 | 100
O[C@H]1CC[C@H](Nc2nccc(-c3n[nH]c4ccccc34)n2)CC1 |  | 66 |  | 96 | < 50 | < 50 | < 50 | < 50 | < 50 | 
